Bioassay records: PubChem, Sanford-Burnham Center for Chemical Genomics
CCR6 antag: CCR6 (human) receptor antagonism; P51684; CHO-K1 CCR6 PathHunter beta-arrestin, luminescence, CCL20-stimulated; inhibition, % at 20 µM; actives 0.49% (n = 340,000); AID 493098;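 active = compounds whose inhibition of the agonist-driven luminescence signal at 20 µM reaches about 50%, limit read from the data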;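 note: cells stimulated with CCL20 at 14 nM final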
Target sequence (P51684 whole entry, looked up): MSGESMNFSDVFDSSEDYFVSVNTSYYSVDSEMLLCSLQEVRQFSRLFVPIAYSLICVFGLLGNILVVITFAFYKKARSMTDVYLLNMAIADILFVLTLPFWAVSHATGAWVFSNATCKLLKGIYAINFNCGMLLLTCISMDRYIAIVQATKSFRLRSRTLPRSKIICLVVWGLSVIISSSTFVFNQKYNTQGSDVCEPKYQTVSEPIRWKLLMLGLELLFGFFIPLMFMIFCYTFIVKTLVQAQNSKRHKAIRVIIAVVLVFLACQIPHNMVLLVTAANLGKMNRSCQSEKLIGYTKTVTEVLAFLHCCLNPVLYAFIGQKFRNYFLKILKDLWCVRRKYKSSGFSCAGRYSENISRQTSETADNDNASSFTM
EBI2 block: EBI2 (human) antagonism; AID 651636; actives 0.81% (n = 360,000); EBI2 beta-arrestin recruitment, luminescence, 7a,25-OHC stimulated; inhibition, % at 5 µM; in the data active = inhibition above about 38%;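 note: enzyme fragment complementation signal reports receptor beta-arrestin coupling in cells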
CXCR6 inh: CXCR6 (human) receptor inhibition; O00574; CHO-K1 PathHunter CXCR6 beta-arrestin, luminescence; inhibition, % at 20 µM; actives 0.36% (n = 360,000); AID 602244; in the data active = inhibition above about 34%, passing the limit was not always enough;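 note: antagonist mode with CXCL16 agonist at 10 nM final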
APJ agonist: APJ receptor agonism | CHO-K1 APJ PathHunter beta-arrestin, luminescence; 0% DMSO wells, 100% apelin | P35414 | activation, % at 20 µM | AID 2520 | actives 0.11% (n = 330,000);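 active = activation more than six SD over the plate average, tested at 20 µM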
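Test system: CHO-K1 APJ beta-arrestin complementation cell line | Compound: Single test compound dose, 20 µM final, 1% DMSO | Incubation: Compound 90 min 25 °C, reagent 1 h | Measured by: beta-gal luminescence | Read-out basis: APJ–arrestin association signal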
APJ antag: blocks the human apelin receptor APJ; P35414; CHO-K1 APJ beta-arrestin complementation, luminescence; inhibition, % at 20 µM; actives 0.32% (n = 330,000); AID 2521;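 active = inhibition above about 40% at 20 µM, limit read from the data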;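 note: cells challenged with 10 nM apelin-13 agonist together with compound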
CXCR6 antag conf: CXCR6 antagonism confirmation, single concentration; shares compounds with CXCR6 inh; CHO-K1 CXCR6 PathHunter beta-arrestin, luminescence; inhibition, % at 20 µM; actives 65% (n = 700); AID 602409;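 active = mean inhibition over four retests above 40%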;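 note: receptor stimulated with 10 nM CXCL16 agonist; beta-galactosidase fragment complementation upon beta-arrestin recruitment to receptor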
Each line names hits and unclear results; the compound was inactive in the other large screens (follow-up assays come after a bar, where shown). Hits are enriched below; roughly 1.5% of the tested compounds scored in any of these assays.

CCc1nnc(NC(=O)c2cc(-c3ccncc3)nc3ccccc23)s1	CXCR6 inh 47 | CXCR6 antag conf inactive
O=C1CC(Sc2nnnn2-c2ccccc2)C(=O)N1c1cccc(Cl)c1 (stereo unspecified)	CXCR6 inh 94 (no result: CCR6 antag) | CXCR6 antag conf 59
Cc1cccc(NC(=O)CSc2n[nH]c(-c3cccnc3)n2)c1	none
NC(=S)Nc1ncc(C(F)(F)F)cc1Cl	none
CCC/C=C/c1ccc(CN2C(C)C(=O)N(Cc3cn(CCOCOC)nn3)CCS2(=O)=O)cc1 (stereo unspecified)	CXCR6 inh 42 (no result: CCR6 antag, APJ agonist, APJ antag) | CXCR6 antag conf inactive
CCCn1c(N)c(C(=O)CSc2ncn[nH]2)c(=O)n(C)c1=O	none
O=c1c2c([N+](=O)[O-])cc([N+](=O)[O-])cc2sn1Cc1ccccc1	CCR6 antag 97, CXCR6 inh 45 | CXCR6 antag conf inactive
Cc1ccccc1N(CC(=O)NCC1CCCO1)C(=O)C1(C)CC(=O)N=C2C=CC=CN21 (stereo unspecified)	CXCR6 inh 47 | CXCR6 antag conf inactive
COc1ccc(OC)c(CCNC(=O)c2ccc(CS(=O)Cc3ccc(Cl)cc3)o2)c1 (stereo unspecified)	none
O=C(c1ccc(-n2nc(C(F)(F)F)c3c2CCCC3)cc1)N1CCOCC1	CXCR6 inh 47 | CXCR6 antag conf inactive
CCCCCCCCN1C(=O)[C@H](CC(=O)NCC23CC4CC(CC(C4)C2)C3)C[C@@]2(C(=O)OCC)CCC=C12	none (no result: CCR6 antag, CXCR6 inh, APJ agonist, APJ antag)
CCCCn1c(N)c(C(=S)NC(=O)CC(C)(C)C)c(=O)n(C)c1=O	CXCR6 inh 39 (no result: CCR6 antag) | CXCR6 antag conf inactive
CN(C)/C(=N\S(=O)(=O)c1ccc(Cl)cc1)c1ccc(F)cc1	CXCR6 inh 43 | CXCR6 antag conf inactive
O=C(NC(=S)N(CCc1ccccc1)CCc1ccccc1)c1ccco1	CXCR6 inh 39 (no result: CCR6 antag) | CXCR6 antag conf 50
CCOC(=O)c1sc2nc(SCC#N)n(CC3CCCO3)c(=O)c2c1C (stereo unspecified)	CXCR6 inh 61 | CXCR6 antag conf inactive
COc1ccc(C[C@@H]2OC3(C=CC(=O)C=C3)O[C@H]2Cc2ccc(OC)cc2)cc1	CCR6 antag 107, EBI2 block 88, CXCR6 inh 83 (no result: APJ agonist, APJ antag) | CXCR6 antag conf 84
Nc1nc(-c2ccc3c(c2)CCCC3)c(CC(=O)O)s1	none
CCCCCCCCN1C(=O)[C@H](CC(=O)N2CCN(C(=O)c3ccco3)CC2)C[C@@]2(C(=O)OCC)CCCC=C12	none (no result: CCR6 antag, APJ agonist, APJ antag)
CN(CC(=O)Nc1ccc(F)cc1)C(=O)COC(=O)CN1C(=O)NC2(CCCC2)C1=O	CXCR6 inh 46 | CXCR6 antag conf inactive
NNC(=S)NC1CC2CC1C1C=CCC21 (stereo unspecified)	none
CCC(CC)NC(=O)c1cc(S(=O)(=O)N2CCCCC2)ccc1N1CCOCC1	none
CC1(C)CC[C@]2(C(=O)n3ccnc3)CC[C@]3(C)[C@H](C(=O)C=C4[C@@]5(C)C=C(C#N)C(=O)C(C)(C)[C@@H]5CC[C@]43C)[C@@H]2C1	CCR6 antag 57, CXCR6 inh 55 (no result: APJ agonist, APJ antag) | CXCR6 antag conf 58
O=C(NC(=S)NCc1ccccc1)c1ccccc1F	none
COc1ccc(-c2cnc3c(NC(C)=O)cc(-c4cccc(C(=O)N(C)C)c4)cn23)cc1OC	none (no result: CCR6 antag, APJ agonist, APJ antag)
Cc1ccc(NC(=O)c2cc(N3C(=O)C=CC3=O)ccc2N2CCOCC2)cc1Cl	CCR6 antag 97, CXCR6 inh 60 (no result: APJ agonist, APJ antag) | CXCR6 antag conf inactive
CCC(C)C(=O)Nc1nnc(CCc2ccccc2)s1 (stereo unspecified)	none
Cc1ccccc1OCCC(=O)N1CCN(S(=O)(=O)c2ccc(F)cc2)CC1	none
O=C(OCc1cnc(Cl)s1)c1ccccc1Cl	none
O=C(NC(=S)N(Cc1ccccc1)Cc1ccccc1)c1ccccc1F	CXCR6 inh 36 | CXCR6 antag conf inactive
CCOC(=O)[C@]12CCCC=C1N(Cc1ccco1)C(=O)[C@H](CC(=O)NCCCN1CCCC1=O)C2	none (no result: CCR6 antag, APJ agonist, APJ antag)
O=C(Cc1ccccc1)Nc1cccc(-c2nnc(-c3ccco3)o2)c1	none
O=C(C(=O)N1CCCN(Cc2ccc(F)cc2)CC1)c1ccccc1	none (no result: CCR6 antag, CXCR6 inh, APJ agonist, APJ antag)
Cc1ccc2nc3n(c(=O)c2c1)-c1cc(Cl)ccc1C(=O)NC3Cc1ccc(O)cc1 (stereo unspecified)	none (no result: CCR6 antag, EBI2 block, CXCR6 inh)
CCC(C)C(CO)NCCCn1cnc2c(OC)ncnc21 (stereo unspecified)	CXCR6 inh 43 (no result: CCR6 antag, APJ agonist, APJ antag) | CXCR6 antag conf inactive
O=C(O)c1ccc(-n2nc(C(F)(F)F)c3c2CCCC3)cc1	none
CCN(CC)c1ccc(C=C2C(=O)OC3(CCCCC3)OC2=O)cc1	none
CCOC(=O)c1ccc(NC(=S)NC(=O)c2cncc(Br)c2)cc1	CCR6 antag 60, CXCR6 inh 42 | CXCR6 antag conf inactive
CN1C(=O)/C(=N/OC(=O)c2ccccc2)c2ccccc21	CXCR6 inh 40 | CXCR6 antag conf inactive
CCCCC(=O)NC(=S)NNC(=O)c1ccc(OC)cc1	CCR6 antag 69, CXCR6 inh 46 | CXCR6 antag conf 48
NC(=O)NNc1ncc(C(F)(F)F)cc1Cl	none
O=C1C=CC2(C=C1)O[C@H](Cc1ccccc1)[C@@H](Cc1ccccc1)O2	CCR6 antag 94, EBI2 block 85, CXCR6 inh 76 (no result: APJ agonist, APJ antag) | CXCR6 antag conf 71
COC(=O)[C@@]12C[C@@H](CC(=O)NCC3CCCCC3)C(=O)N(Cc3ccccc3)C1=CCC(C)(C)C2	none (no result: CCR6 antag, CXCR6 inh, APJ agonist, APJ antag)
O=C(Nc1nc2ccccc2s1)c1cnccn1	none
O=C(C[C@H]1C[C@H](C(=O)N2CCCCC2)[C@@]2(CCc3ccccc3)c3[nH]c4ccc(Cl)cc4c3CCN2C1=O)NCc1cccc(C(F)(F)F)c1	none (no result: APJ agonist, APJ antag)
CC(C)(CNC(=O)c1cccc(F)c1)CNC(=O)c1cccc(F)c1	none
COc1cccc(C(=O)NC(=S)N2CCN(c3ccc(C(F)(F)F)cc3[N+](=O)[O-])CC2)c1	CXCR6 inh 48 (no result: CCR6 antag) | CXCR6 antag conf 49
O=C(Oc1ccccc1/C=C\C(=O)c1cc2ccccc2o1)c1cccc(F)c1	none
COc1ccc2c(c1O)C(=O)c1ccccc1C2=O	none (no result: CCR6 antag, EBI2 block, CXCR6 inh)
NC(=O)c1cc(S(=O)(=O)N2CCOCC2)cs1	none
O=C1C=CC(=O)N1c1ccc2c(c1)C(NC(=O)C(F)(F)F)c1ccccc1-2 (stereo unspecified)	CCR6 antag 108, CXCR6 inh 79 (no result: APJ agonist, APJ antag) | CXCR6 antag conf inactive
O=C(NNc1ccc(C(F)(F)F)cc1[N+](=O)[O-])c1ccc(NS(=O)(=O)c2ccc(F)cc2)cc1	CCR6 antag 58, CXCR6 inh 48 (no result: APJ agonist, APJ antag) | CXCR6 antag conf inactive
COc1ccc(N2C[C@H](CSC)[C@@H](CC(=O)Nc3ccccc3)C2=O)cc1	CXCR6 inh 43 (no result: CCR6 antag, APJ agonist, APJ antag) | CXCR6 antag conf inactive
COc1ccc(Cl)cc1NC(=O)CSc1nc2[nH]ncc2c(=O)[nH]1	none (no result: CCR6 antag, APJ agonist, APJ antag)
